# Measurements gathered from unrelated publications.
# Target: MAP/microtubule affinity-regulating kinase 4 (MARK4, Homo sapiens, UniProt Q96L34)
# Observed: enzyme activity
# Action: inhibitor
# Sequence (Q96L34 1-752, as in one of the studies): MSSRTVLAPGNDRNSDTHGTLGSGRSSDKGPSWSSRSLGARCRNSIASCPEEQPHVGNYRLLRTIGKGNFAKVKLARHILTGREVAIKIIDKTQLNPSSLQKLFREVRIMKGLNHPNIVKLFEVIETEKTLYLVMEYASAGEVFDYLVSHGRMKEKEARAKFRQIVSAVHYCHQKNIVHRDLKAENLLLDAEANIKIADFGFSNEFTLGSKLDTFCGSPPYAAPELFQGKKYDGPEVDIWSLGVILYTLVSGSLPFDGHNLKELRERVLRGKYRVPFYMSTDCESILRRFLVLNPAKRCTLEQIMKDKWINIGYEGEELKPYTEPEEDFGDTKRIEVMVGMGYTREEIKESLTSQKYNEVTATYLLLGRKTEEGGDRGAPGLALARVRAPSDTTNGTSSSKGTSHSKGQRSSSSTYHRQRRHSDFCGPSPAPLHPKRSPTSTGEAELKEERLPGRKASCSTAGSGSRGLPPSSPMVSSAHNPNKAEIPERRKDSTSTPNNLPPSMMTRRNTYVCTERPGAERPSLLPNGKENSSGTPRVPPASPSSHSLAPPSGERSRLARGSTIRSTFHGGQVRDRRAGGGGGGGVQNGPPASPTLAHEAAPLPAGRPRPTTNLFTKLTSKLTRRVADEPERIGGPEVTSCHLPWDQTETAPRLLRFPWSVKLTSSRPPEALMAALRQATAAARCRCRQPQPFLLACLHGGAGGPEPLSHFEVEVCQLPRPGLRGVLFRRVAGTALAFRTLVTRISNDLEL
Compound,technique,tested at,remaining activity [%]
NS(=O)(=O)c1ccc(CNc2ccnc(Nc3cccc(NC(=O)N4CCCC4)c3)n2)cc1,radiometric,1 µM,99
CC(C)(C)c1nc(-c2cccc(NS(=O)(=O)c3c(F)cccc3F)c2F)c(-c2ccnc(N)n2)s1,radiometric,1 µM,84
Cn1c(=O)n(-c2ccc(C(C)(C)C#N)cc2)c2c3cc(-c4cnc5ccccc5c4)ccc3ncc21,,10 µM,81
Cc1ccc(C(=O)Nc2ccc(CN3CCN(C)CC3)c(C(F)(F)F)c2)cc1C#Cc1cnc2cccnn12,,23.5 nM,94
FC(F)c1nc2ccccc2n1-c1nc(N2CCOCC2)nc(N2CCOCC2)n1,,10 µM,89
Cc1nn(CC(F)(F)F)cc1Nc1nccc(NCCCNC(=O)C2CCC2)n1,radiometric,1 µM,113
CC(C)(O)[C@H]1CC[C@H](Nc2ccc3ncc(-c4cccc(C(F)(F)F)c4)n3n2)CC1,,1 µM,97.8
Cc1ccc(Nc2nccc(N(C)c3ccc4c(C)n(C)nc4c3)n2)cc1S(N)(=O)=O,,0.5 µM,98
Cc1nn(CC(F)(F)F)cc1Nc1ncc(C2CC2)c(NCCc2c[nH]cn2)n1,radiometric,1 µM,88
Cc1sc(C(=O)NC2COC2)cc1-n1cc(NC(=O)Nc2c(F)cccc2Cl)cn1,,10 µM,108
COc1cc(Cl)c(C(=O)N[C@@H](CN[C@H]2CC[C@@H](N)CC2)Cc2ccc(C#N)cc2)cc1-c1ccc(CN[C@H](C)c2ccc(C)cc2)o1,,1 µM,91
COc1cc(Nc2cnc(C#N)c(O[C@H](C)CN(C)C)n2)ncc1-c1cnn(C)c1,radiometric,1 µM,105
Cc1nn(CC(F)(F)F)cc1Nc1nccc(NCc2ccc(S(N)(=O)=O)cc2)n1,radiometric,1 µM,101
CC(C)(C)c1nc2c(s1)c1nc(N)ncc1c1ccc(NS(=O)(=O)c3c(F)cccc3F)c(F)c12,radiometric,1 µM,88
Brc1cnc(Nc2cccc(CN3CCOCC3)c2)nc1NCCc1c[nH]cn1,radiometric,1 µM,3
O=C(Nc1cnn(-c2csc(C(=O)NC3COC3)c2)c1)Nc1c(F)cccc1Cl,,5 µM,97.9
